Data reported in PubChem BioAssay.
The source made the active and inactive calls.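 The calls were made as follows, unless noted: active = viability at or below 10% of carrier control in both of two separate runs; inconclusive = viability at or below 10% in only one of the two runs; inactive = the rest.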

Key:
[1] = Her2 expression decrease, cell viability multiplex – SKBR3 breast tumor cells, AlphaScreen, ATP viability, primary screen (AID 461;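 active = Her2 level under about 52% in both replicate screens, with viability over 70% of control, limit read from the data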;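 as to Her2 level: lower value means less Her2 protein in the cells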;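 as to viability: percent of carrier control wells set as 100% viability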); settings: SKBR3 Her2 protein level, 18-24 h, measured here: SKBR3 viability, ATP luminescence, at 10 µM
[2] = biological target: Receptor tyrosine-protein kinase erbB-2 (Homo sapiens) (UniProt P04626); assay: as above; settings: 18-24 h, at 10 µM, stronger effect = lower value
Sequence of Receptor tyrosine-protein kinase erbB-2 (Homo sapiens) (P04626 whole entry, looked up): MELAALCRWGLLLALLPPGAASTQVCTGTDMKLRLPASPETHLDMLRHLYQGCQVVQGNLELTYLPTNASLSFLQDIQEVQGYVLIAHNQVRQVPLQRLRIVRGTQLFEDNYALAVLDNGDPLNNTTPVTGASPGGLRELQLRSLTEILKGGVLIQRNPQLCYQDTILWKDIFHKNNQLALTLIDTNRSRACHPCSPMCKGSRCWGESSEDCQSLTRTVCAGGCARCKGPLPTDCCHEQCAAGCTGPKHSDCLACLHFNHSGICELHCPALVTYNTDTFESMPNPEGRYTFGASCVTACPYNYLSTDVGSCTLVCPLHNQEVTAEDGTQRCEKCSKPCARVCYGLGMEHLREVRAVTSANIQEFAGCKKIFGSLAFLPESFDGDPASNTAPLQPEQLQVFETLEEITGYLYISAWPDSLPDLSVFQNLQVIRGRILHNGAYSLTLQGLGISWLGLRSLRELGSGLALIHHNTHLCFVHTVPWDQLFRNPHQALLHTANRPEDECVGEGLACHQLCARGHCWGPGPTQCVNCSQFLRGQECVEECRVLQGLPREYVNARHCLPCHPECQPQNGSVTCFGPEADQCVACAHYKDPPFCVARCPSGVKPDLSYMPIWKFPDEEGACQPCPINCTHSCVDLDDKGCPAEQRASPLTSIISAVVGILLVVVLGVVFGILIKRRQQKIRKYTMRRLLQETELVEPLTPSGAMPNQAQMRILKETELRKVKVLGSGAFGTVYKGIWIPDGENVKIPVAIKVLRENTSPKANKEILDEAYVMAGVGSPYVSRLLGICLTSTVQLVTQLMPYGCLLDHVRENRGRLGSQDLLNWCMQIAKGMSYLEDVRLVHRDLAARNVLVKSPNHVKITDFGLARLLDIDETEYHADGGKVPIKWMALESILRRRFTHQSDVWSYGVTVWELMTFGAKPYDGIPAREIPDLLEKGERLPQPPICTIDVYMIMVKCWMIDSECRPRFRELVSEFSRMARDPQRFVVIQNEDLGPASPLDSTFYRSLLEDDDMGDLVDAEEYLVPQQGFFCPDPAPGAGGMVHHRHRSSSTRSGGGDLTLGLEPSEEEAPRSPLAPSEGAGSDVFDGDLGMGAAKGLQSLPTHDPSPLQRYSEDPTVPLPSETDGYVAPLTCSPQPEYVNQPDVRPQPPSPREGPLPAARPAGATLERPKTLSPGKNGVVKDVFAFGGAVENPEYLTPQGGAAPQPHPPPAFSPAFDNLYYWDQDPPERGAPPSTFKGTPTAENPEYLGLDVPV

[3] = reduced viability of SK-BR-3 breast cancer cells – cell-based, 24 h, human, pilot screen (AID 572); settings: SK-BR-3 viability, CellTiter-Glo luminescence, at 10 µM, stronger effect = lower value;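 also: compound exposure lasted between 18 and 24 h rather than exactly 24 h; 100% = carrier-treated control wells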
[4] = HUVEC growth inhibition – cell-based, human, primary screen (AID 575;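 active = viability at or below 30% in both replicate assays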;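 also: 100% = median of untreated cell wells with 0.1% DMSO on each plate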); settings: HUVEC proliferation, CellTiter-Glo luminescence, 72 h; at 10 µM; stronger effect = lower value
How it was run: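 System – primary HUVEC, no more than 12 passages · Medium – Low-serum (2% FBS) EBM, supplemented · Times – 72 h exposure, 37 °C, 5% CO2, 30 min RT equilibration · Measured by – luminescent ATP assay · Read-out – % viability relative to median vehicle-well signal on each plate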

[5] = H69AR cell proliferation blockers – human, duplicate replicates, primary screen (AID 580;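 active = viability at or under a set limit in both replicates, limit being median viability minus 3 SD, cut at about 48% in these data, passing the limit was not always enough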;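 also: 100% = mean luminescence of untreated wells and 0% = no signal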); settings: H69AR lung tumor cells viability, ATP luminescence, 72 h; at 10 µM; stronger effect = lower value
[6] = MRP1 drug-resistance reversers in H69AR cells – cell-based, doxorubicin co-treatment, pilot screen (AID 601;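 active = viability loss from added drug above about 55%, and viability with drug at most 40%, in both replicates, limit read from the data, passing the limit was not always enough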); settings: CellTiter-Glo, 72 h, at 10 µM; for differential viability (reversal): stronger effect = higher value
[7] = yeast transport mutant growth inhibition pilot in 384-well plates, post-Golgi transport modulator project (AID 636; in the data active = inhibition above about 31%); settings: absorbance 615 nm, about 18 h, stronger effect = higher value
[8] = growth suppression of yeast trafficking mutant, preliminary HTS, modulators of trafficking downstream of Golgi apparatus project, 1536-format plate, OD 615 nm (AID 637; in the data active = inhibition above about 30%); settings: yeast transport mutant growth, absorbance 615 nm, 18 h; stronger effect = higher value
[9] = H69AR cells + 2 uM doxorubicin, measured here: viability with 2 uM doxorubicin, stronger effect = lower value
[10] = H69AR cells, compound alone cytotoxicity

With `CCOC(=O)c1cnc(SCC)[nH]c1=O` the viability [1] was 84.5%, the Her2 level [2] was 101% (inactive) and the viability [3] was 84.5% (inactive). For the same compound, the viability [4] was 84.4% (inactive), the viability [5] was 97% (inactive) and the differential viability (reversal) ([6]; H69AR cells + 2 uM doxorubicin) was -5.68% (inactive). The viability [6, 9] was 103%, the viability [6, 10] was 97% and the inhibition [7] was -1.92% (inactive). The inhibition [8] was -8% (inactive).
With `CC(O)c1n(C)c(Cl)c[n+]1C` (stereo not given) the viability [1] was 114%, the Her2 level [2] was 95% (inactive) and the viability [3] was 114% (inactive). The viability [4] was 109% (inactive), the viability [5] was 103% (inactive) and the differential viability (reversal) ([6]; H69AR cells + 2 uM doxorubicin) was -3.03% (inactive). For the same compound, the viability [6, 9] was 106%, the viability [6, 10] was 103% and the inhibition [7] was -0.66% (inactive). For the same compound, the inhibition [8] was 6.39% (inactive).
For `COc1ccccc1NC(=O)C1=C(C)Nc2ncnn2C1c1ccc(C)o1` (stereo not given), the viability [1] was 87.5%, the Her2 level [2] was 99% (inactive) and the viability [3] was 87.5% (inactive). The viability [4] was 104% (inactive), the viability [5] was 99.3% (inactive) and the differential viability (reversal) ([6]; H69AR cells + 2 uM doxorubicin) was 11.7% (inactive). The viability [6, 9] was 87.6%, the viability [6, 10] was 99.3% and the inhibition [7] was -0.26% (inactive). For the same compound, the inhibition [8] was -2.79% (inactive).
With `Cc1ccc(/C=c2\sc3nc(-c4ccccc4Br)nn3c2=O)o1` the viability [1] was 89%, the Her2 level [2] was 85% (inactive) and the viability [3] was 89% (inactive). The viability [4] was 110% (inactive), the viability [5] was 95.5% (inactive) and the differential viability (reversal) ([6]; H69AR cells + 2 uM doxorubicin) was 6.48% (inactive). For the same compound, the viability [6, 9] was 89%, the viability [6, 10] was 95.5% and the inhibition [7] was -7.47% (inactive). For the same compound, the inhibition [8] was 10.7% (inactive).
With `CC(C)Oc1ccc(N2CC(C(=O)Nc3ccccc3F)CC2=O)cc1` (stereo not given) the viability [1] was 101%, the Her2 level [2] was 122% (inactive) and the viability [3] was 101% (inactive). The viability [4] was 92.6% (inactive), the viability [5] was 97.6% (inactive) and the differential viability (reversal) ([6]; H69AR cells + 2 uM doxorubicin) was 8.51% (inactive). The viability [6, 9] was 89.1%, the viability [6, 10] was 97.6% and the inhibition [7] was -1.17% (inactive). The inhibition [8] was -10.3% (inactive).
With `COCCn1c(SCC(=O)Nc2nnc(C)s2)nnc1-c1ccncc1` the viability [1] was 110%, the Her2 level [2] was 94% (inactive) and the viability [3] was 110% (inactive). The viability [4] was 101% (inactive), the viability [5] was 97.9% (inactive) and the differential viability (reversal) ([6]; H69AR cells + 2 uM doxorubicin) was 11.8% (inactive). The viability [6, 9] was 86.1%, the viability [6, 10] was 97.9% and the inhibition [7] was -5.95% (inactive). For the same compound, the inhibition [8] was 7.83% (inactive).
With `CCOc1ccc2c(c1)sc1nc(C(=O)OC)cc(=O)n12` the viability [1] was 94%, the Her2 level [2] was 84% (inactive) and the viability [3] was 94% (inactive). For the same compound, the viability [4] was 104% (inactive), the viability [5] was 84.8% (inactive) and the differential viability (reversal) ([6]; H69AR cells + 2 uM doxorubicin) was -0.545% (inactive). The viability [6, 9] was 85.4%, the viability [6, 10] was 84.8% and the inhibition [7] was -6.49% (inactive). The inhibition [8] was -6% (inactive).
For `COc1ccc(S(=O)(=O)NCCC(=O)NC2CCCCCCC2)cc1`, the viability [1] was 108%, the Her2 level [2] was 85.5% (inactive) and the viability [3] was 108% (inactive). For the same compound, the viability [4] was 105% (inactive), the viability [5] was 88.6% (inactive) and the differential viability (reversal) ([6]; H69AR cells + 2 uM doxorubicin) was 2.31% (inactive). For the same compound, the viability [6, 9] was 86.3%, the viability [6, 10] was 88.6% and the inhibition [7] was 0% (inactive). The inhibition [8] was -8.2% (inactive).
For `COc1ccc(N(C(=O)c2ccco2)S(=O)(=O)c2cc(OC)ccc2OC)cc1`, the viability [1] was 102%, the Her2 level [2] was 84.5% (inactive) and the viability [3] was 102% (inactive). The viability [4] was 81% (inactive), the viability [5] was 72.2% (inactive) and the differential viability (reversal) ([6]; H69AR cells + 2 uM doxorubicin) was -25.7% (inactive). The viability [6, 9] was 97.9%, the viability [6, 10] was 72.2% and the inhibition [7] was -1.84% (inactive). For the same compound, the inhibition [8] was 4.17% (inactive).
In the case of `Cc1noc(C)c1S(=O)(=O)N1CCC(C(=O)Nc2ccccn2)CC1`, the viability [1] is reported as 98%, the Her2 level [2] is reported as 81% (inactive) and the viability [3] is reported as 98% (inactive). The viability [4] was 105% (inactive), the viability [5] was 89.5% (inactive) and the differential viability (reversal) ([6]; H69AR cells + 2 uM doxorubicin) was 6.2% (inactive). The viability [6, 9] was 83.3%, the viability [6, 10] was 89.5% and the inhibition [7] was -2.11% (inactive). For the same compound, the inhibition [8] was 0.48% (inactive).
With `CCC(=O)N(Cc1cc2c(C)ccc(C)c2[nH]c1=O)C1CCCCC1` the viability [1] was 86%, the Her2 level [2] was 71.5% (inactive) and the viability [3] was 86% (inactive). For the same compound, the viability [4] was 79.2% (inactive), the viability [5] was 85.9% (inactive) and the differential viability (reversal) ([6]; H69AR cells + 2 uM doxorubicin) was -0.72% (inactive). The viability [6, 9] was 86.6%, the viability [6, 10] was 85.9% and the inhibition [7] was -6.71% (inactive). The inhibition [8] was 0.32% (inactive).
With `Cc1cc(Nc2ccccc2N2CCOCC2)n2ncnc2n1` the viability [1] was 94.5%, the Her2 level [2] was 96% (inactive) and the viability [3] was 94.5% (inactive). The viability [4] was 88% (inactive), the viability [5] was 97.1% (inactive) and the differential viability (reversal) ([6]; H69AR cells + 2 uM doxorubicin) was -0.715% (inactive). The viability [6, 9] was 97.8%, the viability [6, 10] was 97.1% and the inhibition [7] was -2.43% (inactive). The inhibition [8] was 4.6% (inactive).
In the case of `CCn1c(=O)n(CC(=O)NCc2ccccc2OC)c(=O)c2ccccc21`, the viability [1] is reported as 95%, the Her2 level [2] is reported as 84% (inactive) and the viability [3] is reported as 95% (inactive). For the same compound, the viability [4] was 87.5% (inactive), the viability [5] was 101% (inactive) and the differential viability (reversal) ([6]; H69AR cells + 2 uM doxorubicin) was 3.65% (inactive). For the same compound, the viability [6, 9] was 97.4%, the viability [6, 10] was 101% and the inhibition [7] was 0.92% (inactive). For the same compound, the inhibition [8] was -3.06% (inactive).
For `C=CCn1c(COc2ccccc2F)nnc1SCC(=O)N1CC(=O)Nc2ccccc21`, the viability [1] was 92%, the Her2 level [2] was 104% (inactive) and the viability [3] was 92% (inactive). The viability [4] was 109% (inactive), the viability [5] was 92.2% (inactive) and the differential viability (reversal) ([6]; H69AR cells + 2 uM doxorubicin) was 2.88% (inactive). The viability [6, 9] was 89.3%, the viability [6, 10] was 92.2% and the inhibition [7] was -4.46% (inactive). The inhibition [8] was 51.5% (active).
For `COc1cc(C2C(C#N)=C(N)Oc3cc(N)ccc32)cc(OC)c1OC` (stereo not given), the viability [1] was 91.5%, the Her2 level [2] was 75% (inactive) and the viability [3] was 91.5% (inactive). The viability [4] was 42.1% (inactive), the viability [5] was 32.3% (active) and the differential viability (reversal) ([6]; H69AR cells + 2 uM doxorubicin) was -28.8% (inactive). The viability [6, 9] was 61.1%, the viability [6, 10] was 32.3% and the inhibition [7] was -4% (inactive). For the same compound, the inhibition [8] was 8.03% (inactive).
For `COc1cc(C)c(-c2cc(C(=O)O)c(C)o2)cc1C(C)C`, the viability [1] was 99.5%, the Her2 level [2] was 88% (inactive) and the viability [3] was 99.5% (inactive). The viability [4] was 95.7% (inactive), the viability [5] was 91.8% (inactive) and the differential viability (reversal) ([6]; H69AR cells + 2 uM doxorubicin) was 6.8% (inactive). The viability [6, 9] was 85%, the viability [6, 10] was 91.8% and the inhibition [7] was -3.87% (inactive). The inhibition [8] was -5.4% (inactive).
